The test system of series [1] is Staphylococcus aureus. The series is described as follows: Antibacterial activity against methicillin-resistant Staphylococcus aureus NRS107 after 20 hrs by broth microdilution assay. The note with it: NRS107, 20 h. The class given is functional. The procedure, abridged: (§1)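 Broth microdilution per CLSI in cation-adjusted Mueller Hinton broth. Compounds serially diluted, in triplicate. Incubation at 37 °C for at least 20 hours. MIC taken as the lowest concentration with no visible bacterial growth.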
A general note: In broth dilution the organism is exposed to a series of concentrations in liquid medium.

The subject of series [2] is Staphylococcus aureus. The series is described as follows: Antibacterial activity against methicillin-resistant Staphylococcus aureus USA300 after 20 hrs by broth microdilution assay. The class given is functional. As to conditions: USA300, 20 h. The essentials: as §1
In series [3] the test system is Staphylococcus aureus. Description: Bactericidal activity against methicillin-resistant Staphylococcus aureus USA300 up to 18 hrs by broth microdilution assay. The class given is functional. As to conditions: USA300, 18 h, read-out: MBC99.9.
The subject of series [4] is Staphylococcus aureus. The series is described as follows: Bactericidal activity against methicillin-resistant Staphylococcus aureus NRS107 up to 18 hrs by broth microdilution assay. The series is classed as functional. The note with it: NRS107, 18 h, read-out: MBC99.9.
Series [5] has as its system Staphylococcus aureus. The series is described as follows: Antibacterial activity against methicillin-resistant Staphylococcus aureus NRS119 after 20 hrs by broth microdilution assay. The class given is functional. The note with it: NRS119, 20 h. The essentials:
as §1

Series [6] has as its system Staphylococcus aureus. Description: Bactericidal activity against methicillin-resistant Staphylococcus aureus NRS119 up to 18 hrs by broth microdilution assay. The series is classed as functional. As to conditions: NRS119, 18 h, read-out: MBC99.9.
Series [7] deals with Staphylococcus aureus. The series is described as follows: Antibacterial activity against methicillin-resistant Staphylococcus aureus NRS123 (USA400) after 20 hrs by broth microdilution assay. The class given is functional. The essentials:
as §1

The subject of series [8] is Staphylococcus aureus. The series is described as follows: Bactericidal activity against methicillin resistant Staphylococcus aureus NRS123 (USA400) up to 18 hrs by broth microdilution assay. The note with it: read-out: MBC99.9. The series is classed as functional.
Series [9] relates to Staphylococcus aureus. Description: Antibacterial activity against vancomycin-resistant Staphylococcus aureus VRS10 after 20 hrs by broth microdilution assay. The note with it: VRS10, 20 h. The class given is functional. The procedure, abridged:
as §1

The subject of series [10] is Staphylococcus aureus. Description: Bactericidal activity against methicillin resistant vancomycin-resistant Staphylococcus aureus VRS10 up to 18 hrs by broth microdilution assay. The series is classed as functional. The note with it: VRS10, 18 h, read-out: MBC99.9.
The subject of series [11] is Staphylococcus aureus. Description: Antibacterial activity against vancomycin-resistant Staphylococcus aureus VRS11a after 20 hrs by broth microdilution assay. The class given is functional. The essentials:
as §1

In series [12] the test system is Staphylococcus aureus. The series is described as follows: Bactericidal activity against methicillin resistant vancomycin-resistant Staphylococcus aureus VRS11a up to 18 hrs by broth microdilution assay. The series is classed as functional. The note with it: read-out: MBC99.9.
Series [13] concerns Staphylococcus aureus. Description: Antibacterial activity against vancomycin-resistant Staphylococcus aureus VRS12 after 20 hrs by broth microdilution assay. The series is classed as functional. The note with it: VRS12, 20 h. The procedure, abridged: as §1
The test system of series [14] is Staphylococcus aureus. Description: Bactericidal activity against methicillin resistant vancomycin-resistant Staphylococcus aureus VRS12 up to 18 hrs by broth microdilution assay. The series is classed as functional. As to conditions: VRS12, 18 h, read-out: MBC99.9. The essentials:
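MBC set up from the MIC plates. Aliquots from wells with no growth spotted onto tryptic soy agar and incubated at 37 °C for at least 18 hours. MBC taken as the lowest concentration giving 99.9% inhibition of bacterial growth.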

The test system of series [15] is Staphylococcus aureus. The series is described as follows: Potency index, ratio of vancomycin MIC to compound MIC for antibacterial activity against vancomycin-resistant Staphylococcus aureus VRS10. The class given is functional.
Series [16] deals with Staphylococcus aureus. The series is described as follows: Potency index, ratio of vancomycin MIC to compound MIC for antibacterial activity against vancomycin-resistant Staphylococcus aureus VRS11a. The series is classed as functional.
In series [17] the test system is Staphylococcus aureus. Description: Potency index, ratio of vancomycin MIC to compound MIC for antibacterial activity against vancomycin-resistant Staphylococcus aureus VRS12. The class given is functional.
Series [18] deals with Staphylococcus aureus. Description: Ratio of MBC to MIC for methicillin-resistant Staphylococcus aureus USA300. The class given is functional. The essentials: (§2)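 MBC/MIC ratio. […] MBC by plating no-growth wells onto tryptic soy agar at 37 °C for at least 18 h; taken as the concentration giving 99.9% growth inhibition.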
Series [19] relates to Staphylococcus aureus. The series is described as follows: Ratio of MBC to MIC for methicillin-resistant Staphylococcus aureus NRS107. The class given is functional. The essentials: as §2
Series [20] concerns Staphylococcus aureus. Description: Ratio of MBC to MIC for methicillin-resistant Staphylococcus aureus NRS119. The series is classed as functional. The procedure, abridged:
as §2

The subject of series [21] is Staphylococcus aureus. Description: Ratio of MBC to MIC for methicillin-resistant Staphylococcus aureus NRS123 (USA400). The series is classed as functional. The note with it: read-out: Ratio. The essentials: as §2
The test system of series [22] is Staphylococcus aureus. Description: Ratio of MBC to MIC for vancomycin-resistant Staphylococcus aureus VRS10. The class given is functional. The essentials:
as §2

Series [23] concerns Staphylococcus aureus. Description: Ratio of MBC to MIC for vancomycin-resistant Staphylococcus aureus VRS11a. The class given is functional. The procedure, abridged:
as §2

Series [24] relates to Staphylococcus aureus. The series is described as follows: Ratio of MBC to MIC for vancomycin-resistant Staphylococcus aureus VRS12. The series is classed as functional. The procedure, abridged: as §2
The next series has as its system HRT-18 cell line. Description: Cytotoxicity against human HRT18 cells assessed as reduction in cell viability up to 32 ug/ml after 2 hrs by MTS assay. The class given is cell-based. The note with it: hrt-18, 2 h.
A short description of series [25]: Selectivity index, ratio of toxic concentration for human HRT18 cells to MIC for methicillin-resistant Staphylococcus aureus. The series is classed as toxicity. As to conditions: read-out: Selectivity Index.
In series [26] the test system is Staphylococcus aureus. The series is described as follows: Inhibition of UPPS/UPPP in vancomycin-resistant Staphylococcus aureus VRS10 assessed as potentiation of vancomycin-induced antibacterial activity by measuring fold reduction in vancomycin MIC at 0.5 times MIC preincubated for 30 mins followed by vancomycin addition measured after 20 to 22 hrs by broth microdilution assay relative to control. The essentials: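 VRS10 suspension pre-exposed to compound at ½ × MIC for 30 min at room temperature. […] Incubation at 37 °C for 20–22 h before the MIC was read; untreated bacteria served as control.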

Series [27] relates to Staphylococcus aureus. Description: Antibacterial activity against methicillin-resistant Staphylococcus aureus USA300 in Balb/c mouse skin infection model assessed as reduction in bacterial burden in wounded skin area at 2% administered topically twice daily for 5 consecutive days measured 12 hrs post last dose relative to control. The series is classed as functional. Also on record: scale not given: the % may be the effect or the level left. The procedure, abridged: (§3)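 Female Balb/c mice, 8 weeks old, n=5 per group. Intradermal injection of 40 μL of 1.32×10^9 CFU/mL USA300; a wound formed by ~66 h. Treated topically with a 2% suspension in petroleum jelly twice daily for 5 days; the vehicle group served as control. Wounds excised 12 h after the last dose, homogenized in PBS and plated on mannitol salt agar; sites also observed for redness and swelling.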

Series [28] deals with Mus musculus. The series is described as follows: Induction of inflammation in Balb/c mouse infected with methicillin-resistant Staphylococcus aureus USA300 assessed as redness around wounded skin area at 2% administered topically twice daily for 5 consecutive days measured 12 hrs post last dose relative to control. As to conditions: in vivo, topical_or_ocular. The series is classed as organism-based. The procedure, abridged: as §3

In series [29] the test system is Mus musculus. Description: Induction of inflammation in Balb/c mouse infected with methicillin-resistant Staphylococcus aureus USA300 assessed as swelling around wounded skin area at 2% administered topically twice daily for 5 consecutive days measured 12 hrs post last dose. The class given is organism-based. As to conditions: in vivo, topical_or_ocular. The essentials: as §3

Series [30] relates to Mus musculus. Description: Toxicity in wounded skin area of Balb/c mouse infected with methicillin-resistant Staphylococcus aureus USA300 at 2% administered topically twice daily for 5 consecutive days measured 12 hrs post last dose. The series is classed as organism-based. As to conditions: in vivo, topical_or_ocular. The essentials:
as §3

Values after ≈ are worked out from the molar mass of the structure shown.

For orientation: MIC means the smallest concentration in the dilution series that meets the test's criterion for growth inhibition. For the compound `C/C(=N\NC(=N)N)c1sc(-c2ccc(C#Cc3ccccc3)cc2)nc1C`, the MIC with Staphylococcus aureus [1] was found to be 2 µg/mL (≈ 5.35 µM); in the series with Staphylococcus aureus [2] it was 1 µg/mL (≈ 2.68 µM); against Staphylococcus aureus [5] it was 1 µg/mL (≈ 2.68 µM); in the series on Staphylococcus aureus [7], 1 µg/mL (≈ 2.68 µM); in the series with Staphylococcus aureus [9] it was 1 µg/mL (≈ 2.68 µM); in the series with Staphylococcus aureus [11], 1 µg/mL (≈ 2.68 µM). Further, in the series on Staphylococcus aureus [13], inhibition of growth (MIC) required 2 µg/mL (≈ 5.35 µM). Also, the MBC stood at 1 µg/mL (≈ 2.68 µM) in the series with Staphylococcus aureus [3]; 2 µg/mL (≈ 5.35 µM) with Staphylococcus aureus [4]; 2 µg/mL (≈ 5.35 µM) in the series with Staphylococcus aureus [6]; 4 µg/mL (≈ 10.7 µM) in the series on Staphylococcus aureus [8]; 2 µg/mL (≈ 5.35 µM) in the series with Staphylococcus aureus [10]; 2 µg/mL (≈ 5.35 µM) with Staphylococcus aureus [12]. The MBC in the series on Staphylococcus aureus [14] was found to be 2 µg/mL (≈ 5.35 µM). Also, the Ratio in the series on Staphylococcus aureus [15] is above 100; in the series on Staphylococcus aureus [16], above 100; in the series with Staphylococcus aureus [17] it was 8; with Staphylococcus aureus [18] it was “<=3”; with Staphylococcus aureus [19], “<=3”; in the series on Staphylococcus aureus [20], “<=3”. Further, the Ratio in the series on Staphylococcus aureus [21] is 4; in the series with Staphylococcus aureus [22], “<=3”; with Staphylococcus aureus [23], “<=3”; in the series with Staphylococcus aureus [24] it was “<=3”. Further, the Activity result in the series with HRT-18 cell line was “Non-Toxic”. Moreover, the selectivity ratio in series [25] is 7 to 31. Further, in the series on Staphylococcus aureus [26], the fold change (FC) is 512.

Take `CC(=O)O[C@H]1C[C@@]2(C)[C@@H](C[C@@H](O)[C@H]3[C@@]4(C)CC[C@@H](O)[C@@H](C)[C@@H]4CC[C@@]32C)/C1=C(\CCC=C(C)C)C(=O)O` [FUSIDIC ACID]: the Activity is listed as 78% in the series on Staphylococcus aureus [27], “Non-Toxic” in the series on Mus musculus [28], “Non-Toxic” with Mus musculus [29] and “Non-Toxic” in the series with Mus musculus [30].

Turning to `C/C(=N\NC(=N)N)c1sc(-c2ccc(C#CC(C)(C)C)cc2)nc1C`, the MIC with Staphylococcus aureus [1] stood at 2 µg/mL (≈ 5.66 µM); against Staphylococcus aureus [2], 4 µg/mL (≈ 11.3 µM); in the series on Staphylococcus aureus [5], 2 µg/mL (≈ 5.66 µM); in the series with Staphylococcus aureus [7], 4 µg/mL (≈ 11.3 µM); in the series on Staphylococcus aureus [9], 4 µg/mL (≈ 11.3 µM); with Staphylococcus aureus [11], 2 µg/mL (≈ 5.66 µM). In the series on Staphylococcus aureus [13], this compound showed an MIC of 4 µg/mL (≈ 11.3 µM). Besides, the MBC in the series on Staphylococcus aureus [3] came out at 4 µg/mL (≈ 11.3 µM); in the series with Staphylococcus aureus [4] it was 4 µg/mL (≈ 11.3 µM); in the series on Staphylococcus aureus [6] it was 2 µg/mL (≈ 5.66 µM); in the series with Staphylococcus aureus [8] it was 16 µg/mL (≈ 45.3 µM); with Staphylococcus aureus [10], 4 µg/mL (≈ 11.3 µM); with Staphylococcus aureus [12], 8 µg/mL (≈ 22.6 µM). Also, in the series with Staphylococcus aureus [14], the MBC came out at 4 µg/mL (≈ 11.3 µM). For the same compound, the Ratio is above 100 in the series on Staphylococcus aureus [15]; above 100 in the series on Staphylococcus aureus [16]; 4 with Staphylococcus aureus [17]; “<=3” in the series on Staphylococcus aureus [18]; “<=3” in the series with Staphylococcus aureus [19]; “<=3” in the series on Staphylococcus aureus [20]. Moreover, the Ratio was 4 with Staphylococcus aureus [21], “<=3” in the series with Staphylococcus aureus [22], 4 in the series with Staphylococcus aureus [23] (read-out: Ratio) and “<=3” in the series on Staphylococcus aureus [24]. In the series on HRT-18 cell line, the Activity entry is reported as “Non-Toxic”. For the same compound, the selectivity ratio in series [25] was 7 to 31.

The record behind these values is ChEMBL document CHEMBL4196022, “Alkynyl-containing phenylthiazoles: Systemically active antibacterial agents effective against methicillin-resistant Staphylococcus aureus (MRSA)” (Eur J Med Chem, 2018).
